In brackets after ≈: the same amount, converted by molar mass.
Assays:
[1] = system: Mycobacterium tuberculosis; assay: Antitubercular activity against active Mycobacterium tuberculosis H37Ra ATCC 25177 infected in human THP1 cells after 8 days by nitrate reductase assay; assay type: functional; details: H37Ra ATCC 25177, 192 h
[2] = system: Mycobacterium tuberculosis; assay: Antitubercular activity against active Mycobacterium tuberculosis H37Ra ATCC 25177 after 8 days by XTT reduction menadione assay; assay type: functional; details: H37Ra ATCC 25177, 192 h
How it was run: (§1)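 H37Ra was tested by microdilution in 96-well plates, at 30–0.001 μg/mL in one-third dilutions. Each plate carried a rifampicin and isoniazid dilution series as positive controls. Growth was scored by XTT reduction menadione assay (XRMA) and cross-checked by a final absorbance reading at 600 nm.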

[3] = system: Mycobacterium tuberculosis; assay: Antitubercular activity against dormant Mycobacterium tuberculosis H37Ra ATCC 25177 infected in human THP1 cells after 12 days by nitrate reductase assay; assay type: functional; details: H37Ra ATCC 25177, 288 h
[4] = system: Mycobacterium tuberculosis; assay: Antitubercular activity against dormant Mycobacterium tuberculosis H37Ra ATCC 25177 after 12 days by XTT reduction menadione assay; assay type: functional; details: H37Ra ATCC 25177, 288 h; how it was run: as §1
[5] = (§2) Cytotoxicity against human THP1 cells assessed as growth inhibition after 72 hrs by MTT assay; assay type: cell-based, THP-1; details: THP-1 cells
[6] = system: THP-1; assay: as §2; assay type: cell-based; details: thp-1, 72 h
[7] = Selectivity index, ratio of GI50 for human HeLa cells to MIC90 for dormant Mycobacterium bovis BCG ATCC 35734; assay type: toxicity; details: read-out: Selectivity Index
[8] = Selectivity index, ratio of GI50 for human HeLa cells to MIC90 for active Mycobacterium bovis BCG ATCC 35734; assay type: toxicity; details: read-out: Selectivity Index
[9] = system: Mycobacterium tuberculosis; assay: Antitubercular activity against dormant Mycobacterium tuberculosis H37Ra ATCC 25177 at 3 to 30 ug/ml after 12 days by XTT reduction menadione assay; assay type: functional; design: scale not given: the % may be the effect or the level left
[10] = system: HeLa; assay: (§3) Cytotoxicity against human HeLa cells assessed as growth inhibition after 72 hrs by MTT assay; assay type: cell-based; details: hela, 72 h
[11] = as §3; assay type: cell-based; details: HeLa cells
[12] = (§4) Cytotoxicity against human PANC1 cells assessed as growth inhibition after 90 hrs by MTT assay; assay type: cell-based, PANC-1; details: PANC-1 cells
[13] = system: PANC-1; assay: as §4; assay type: cell-based; details: panc-1, 90 h
[14] = Antioxidant activity assessed as DPPH radical scavenging activity after 30 mins by spectrophotometric method; assay type: functional
[15] = Selectivity index, ratio of GI50 for human PANC1 cells to MIC90 for dormant Mycobacterium bovis BCG ATCC 35734; assay type: toxicity; details: PANC-1 cells, read-out: Selectivity Index
[16] = Selectivity index, ratio of GI50 for human THP1 cells to MIC90 for active Mycobacterium bovis BCG ATCC 35734; assay type: toxicity; details: THP-1 cells, read-out: Selectivity Index
[17] = Selectivity index, ratio of GI50 for human THP1 cells to MIC90 for dormant Mycobacterium bovis BCG ATCC 35734; assay type: toxicity; details: THP-1 cells, read-out: Selectivity Index
[18] = Selectivity index, ratio of GI50 for human PANC1 cells to MIC90 for active Mycobacterium bovis BCG ATCC 35734; assay type: toxicity; details: PANC-1 cells, read-out: Selectivity Index
[19] = Selectivity index, ratio of GI50 for human THP1 cells to MIC90 for active Mycobacterium tuberculosis H37Ra ATCC 25177; assay type: toxicity; details: THP-1 cells, read-out: Selectivity Index
[20] = Selectivity index, ratio of GI50 for human THP1 cells to MIC90 for dormant Mycobacterium tuberculosis H37Ra ATCC 25177; assay type: toxicity; details: THP-1 cells, read-out: Selectivity Index

CO[C@H]1/C=C/O[C@@]2(C)Oc3c(C)c(O)c4c(O)c(c(/C=N/N5CCN(C)CC5)c(O)c4c3C2=O)NC(=O)/C(C)=C\C=C\[C@H](C)[C@H](O)[C@@H](C)[C@@H](O)[C@@H](C)[C@H](OC(C)=O)[C@@H]1C [RIFAMPIN]
MIC90 [1]: 0.5 µg/mL (≈ 0.608 µM) | MIC90 [2]: 0.048 µg/mL (≈ 0.0583 µM) | MIC90 [3]: 0.8 µg/mL (≈ 0.972 µM) | MIC90 [4]: 0.043 µg/mL (≈ 0.0523 µM)

Cc1ccc(C(=O)CC(=O)c2cc3ccccc3s2)c(O)c1
GI50 at 72 h [5]: > 100 µg/mL | GI90 [6]: > 100 µg/mL | MIC90 [1]: 25.8 µg/mL (≈ 83.3 µM) | selectivity ratio [7]: > 13 | MIC90 [2]: 5.45 µg/mL (≈ 17.6 µM) | MIC90 [3]: 2.61 µg/mL (≈ 8.41 µM) | selectivity ratio [8]: > 13 | MIC90 [4]: 4.41 µg/mL (≈ 14.2 µM) | Activity [9]: >92% | GI90 [10]: > 30 µg/mL | GI50 at 72 h [11]: 23.1 µg/mL (≈ 74.5 µM) | GI50 at 90 h [12]: 9.24 µg/mL (≈ 29.8 µM) | GI90 [13]: > 30 µg/mL | EC50 [14]: 20 µg/mL (≈ 64.4 µM)

Cc1ccc(O)c(C(=O)CC(=O)c2cc3ccccc3s2)c1
GI50 at 72 h [5]: > 100 µg/mL | GI90 [6]: > 100 µg/mL | selectivity ratio [15]: > 10 | GI90 [10]: > 30 µg/mL | GI50 at 72 h [11]: 7.12 µg/mL (≈ 22.9 µM) | GI50 at 90 h [12]: 15.8 µg/mL (≈ 51 µM) | GI90 [13]: > 30 µg/mL

O=C(CC(=O)c1cc(Cl)ccc1O)c1cc2ccccc2s1
GI50 at 72 h [5]: 7.48 µg/mL (≈ 22.6 µM) | GI90 [6]: > 30 µg/mL | MIC90 [1]: 2.83 µg/mL (≈ 8.56 µM) | MIC90 [2]: 3.29 µg/mL (≈ 9.95 µM) | MIC90 [3]: 0.91 µg/mL (≈ 2.75 µM) | MIC90 [4]: 2.79 µg/mL (≈ 8.43 µM) | Activity [9]: >92% | GI90 [10]: 8.24 µg/mL (≈ 24.9 µM) | GI50 at 72 h [11]: 4.42 µg/mL (≈ 13.4 µM) | GI50 at 90 h [12]: 8.44 µg/mL (≈ 25.5 µM) | GI90 [13]: 26.03 µg/mL (≈ 78.7 µM)

Cc1ccc2oc(-c3cc4ccccc4s3)cc(=O)c2c1
GI50 at 72 h [5]: > 100 µg/mL | GI90 [6]: > 100 µg/mL | MIC90 [1]: 8.39 µg/mL (≈ 28.7 µM) | selectivity ratio [7]: > 20 | MIC90 [2]: 28.9 µg/mL (≈ 98.7 µM) | selectivity ratio [16]: > 22 | MIC90 [3]: 2.76 µg/mL (≈ 9.44 µM) | selectivity ratio [8]: > 20 | selectivity ratio [15]: > 20 | MIC90 [4]: 30 µg/mL (≈ 103 µM) | selectivity ratio [17]: > 22 | GI90 [10]: 27.8 µg/mL (≈ 95.1 µM) | GI50 at 72 h [11]: 15.6 µg/mL (≈ 53.2 µM) | GI50 at 90 h [12]: 12.9 µg/mL (≈ 44 µM) | GI90 [13]: 29.75 µg/mL (≈ 102 µM) | selectivity ratio [18]: > 20

Cc1cc2oc(-c3cc4ccccc4s3)cc(=O)c2cc1Cl
GI50 at 72 h [5]: > 100 µg/mL | GI90 [6]: > 100 µg/mL | MIC90 [1]: 7.67 µg/mL (≈ 23.5 µM) | selectivity ratio [7]: > 35 | MIC90 [2]: 25.4 µg/mL (≈ 77.6 µM) | selectivity ratio [16]: > 30 | MIC90 [3]: 2.18 µg/mL (≈ 6.67 µM) | selectivity ratio [19]: > 30 | selectivity ratio [8]: > 35 | MIC90 [4]: 24.3 µg/mL (≈ 74.5 µM) | selectivity ratio [17]: > 30 | selectivity ratio [20]: > 30 | GI90 [10]: > 30 µg/mL | GI50 at 72 h [11]: 21.2 µg/mL (≈ 64.9 µM) | GI50 at 90 h [12]: > 100 µg/mL | GI90 [13]: > 100 µg/mL

O=C(CC(=O)c1cc(Cl)cc(Cl)c1O)c1cc2ccccc2s1
GI50 at 72 h [5]: > 100 µg/mL | GI90 [6]: > 100 µg/mL | selectivity ratio [15]: > 10 | GI90 [10]: > 100 µg/mL | GI50 at 72 h [11]: > 100 µg/mL | GI50 at 90 h [12]: 26.2 µg/mL (≈ 71.8 µM) | GI90 [13]: > 30 µg/mL

O=C(CC(=O)c1cc(Br)ccc1O)c1cc2ccccc2s1
GI50 at 72 h [5]: > 100 µg/mL | GI90 [6]: > 100 µg/mL | MIC90 [1]: 4.94 µg/mL (≈ 13.2 µM) | MIC90 [2]: 2.87 µg/mL (≈ 7.65 µM) | MIC90 [3]: 3.91 µg/mL (≈ 10.4 µM) | selectivity ratio [15]: > 10 | MIC90 [4]: 2.63 µg/mL (≈ 7.01 µM) | Activity [9]: >92% | GI90 [10]: 20.28 µg/mL (≈ 54 µM) | GI50 at 72 h [11]: 6.75 µg/mL (≈ 18 µM) | GI50 at 90 h [12]: 18.3 µg/mL (≈ 48.8 µM) | GI90 [13]: > 30 µg/mL | selectivity ratio [18]: > 10

CC(=O)O[C@H]1C(=O)[C@@]2(C)[C@H]([C@H](OC(=O)c3ccccc3)[C@]3(O)C[C@H](OC(=O)[C@H](O)[C@@H](NC(=O)c4ccccc4)c4ccccc4)C(C)=C1C3(C)C)[C@]1(OC(C)=O)CO[C@@H]1C[C@@H]2O [PACLITAXEL]
GI50 at 72 h [5]: 0.133 µg/mL (≈ 0.156 µM) | GI90 [6]: 5.81 µg/mL (≈ 6.8 µM) | GI90 [10]: 0.075 µg/mL (≈ 0.0878 µM) | GI50 at 72 h [11]: 0.004 µg/mL (≈ 0.00468 µM) | GI50 at 90 h [12]: 0.127 µg/mL (≈ 0.149 µM) | GI90 [13]: 5.715 µg/mL (≈ 6.69 µM)

O=C(CC(=O)c1ccccc1O)c1cc2ccccc2s1
GI50 at 72 h [5]: > 100 µg/mL | GI90 [6]: > 100 µg/mL | MIC90 [1]: 2.96 µg/mL (≈ 9.99 µM) | MIC90 [2]: 25.2 µg/mL (≈ 84.9 µM) | MIC90 [3]: 1.82 µg/mL (≈ 6.14 µM) | MIC90 [4]: 2.05 µg/mL (≈ 6.92 µM) | Activity [9]: >92% | GI90 [10]: > 30 µg/mL | GI50 at 72 h [11]: 7.86 µg/mL (≈ 26.5 µM) | GI50 at 90 h [12]: 7.77 µg/mL (≈ 26.2 µM) | GI90 [13]: > 30 µg/mL

Cc1cc(O)c(C(=O)CC(=O)c2cc3ccccc3s2)cc1Cl
GI50 at 72 h [5]: > 100 µg/mL | GI90 [6]: > 100 µg/mL | selectivity ratio [16]: > 22 | selectivity ratio [17]: > 22 | GI90 [10]: > 100 µg/mL | GI50 at 72 h [11]: > 100 µg/mL | GI50 at 90 h [12]: 20.4 µg/mL (≈ 59 µM) | GI90 [13]: > 30 µg/mL

NNC(=O)c1ccncc1 [ISONIAZID]
MIC90 [1]: 0.05 µg/mL (≈ 0.365 µM) | MIC90 [2]: 0.074 µg/mL (≈ 0.54 µM) | MIC90 [3]: 0.075 µg/mL (≈ 0.547 µM) | MIC90 [4]: 0.075 µg/mL (≈ 0.547 µM)

— ChEMBL document CHEMBL4431374, “Synthesis and Antitubercular Activity of New Benzo[b]thiophenes” (ACS Med Chem Lett, 2016)
